Data reported in ChEMBL document CHEMBL1926569, “Novel (E)-1-(4-methyl-2-(alkylamino)thiazol-5-yl)-3-arylprop-2-en-1-ones as potent antimicrobial agents” (2011).
In brackets after ≈: the same amount, converted by molar mass.

Tests used:
Salmonella typhimurium [1] = test: Antibacterial activity against Salmonella Typhimurium ATCC 13311 after 24 hrs by microdilution method; format: functional, Salmonella enterica subsp. enterica serovar Typhimurium; conditions: Salmonella enterica, ATCC 13311, 24 h
Procedure, shortened: (§1)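 Broth microdilution in 96-well plates. Bacterial suspensions were adjusted in sterile saline to 1.0 × 10⁵ CFU/ml, prepared daily and kept at 4 °C. Compound was added to LB broth with 1.0 × 10⁴ CFU per well and shaken at 160 rpm for 24 h at […] (so in the source). MIC is the lowest concentration with no visible growth under a binocular microscope. OD655 was also read. Duplicate, repeated three times.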

Micrococcus flavus [2] = test: Antibacterial activity against Micrococcus flavus ATCC 10240 incubated for 24 hrs followed by serial sub-cultivation for 24 hrs by microdilution; format: functional; conditions: ATCC 10240, 24 h
Procedure, shortened: (§2)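 MBC: after the 24 h LB broth microdilution (1.0 × 10⁴ CFU per well, 160 rpm), wells were serially sub-cultured into fresh broth plates and incubated a further 24 h. MBC is the lowest concentration with no visible growth, taken as 99.5% killing of the original inoculum. Duplicate, repeated three times.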

Aspergillus ochraceus [3] = test: Ratio of bifonazole to compound for Aspergillus ochraceus ATCC 12066; format: functional
Salmonella typhimurium [4] = test: Antibacterial activity against Salmonella Typhimurium ATCC 13311 incubated for 24 hrs followed by serial sub-cultivation for 24 hrs by microdilution; format: functional, Salmonella enterica subsp. enterica serovar Typhimurium; conditions: Salmonella enterica, ATCC 13311, 24 h; procedure, shortened: as §2
Candida albicans [5] = test: Antifungal activity against Candida albicans isolated from human incubated for 72 hrs followed by serial sub-cultivation for 72 hrs by serial dilution technique; format: functional
Procedure, shortened: (§3)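 MFC: material from 72 h malt broth microdilution wells was serially sub-cultured into fresh broth plates and incubated a further 72 h at 28 °C. Fungicidal concentration is taken from growth after sub-culture. Duplicate, repeated three times.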

Trichoderma viride [6] = test: Antifungal activity against Trichoderma viride IAM 5061 after 72 hrs by serial dilution technique; format: functional; conditions: IAM 5061, 72 h
Procedure, shortened: (§4)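 Modified microdilution in 96-well plates. Fungi were kept on malt agar at 4 °C. Spores were washed off in sterile 0.85% saline with 0.1% Tween 80. Compounds were dissolved at 1 mg/ml in 5% DMSO with 0.1% Tween 80 and added to malt broth with inoculum. Plates were shaken at 160 rpm for 72 h at 28 °C. Duplicate, repeated three times.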

Pseudomonas aeruginosa [7] = test: Antibacterial activity against Pseudomonas aeruginosa ATCC 27853 incubated for 24 hrs followed by serial sub-cultivation for 24 hrs by microdilution; format: functional; conditions: ATCC 27853, 24 h; procedure, shortened: as §2
Penicillium ochrochloron [8] = test: Antifungal activity against Penicillium ochrochloron ATCC 9112 after 72 hrs by serial dilution technique; format: functional; conditions: ATCC 9112, 72 h; procedure, shortened: as §4
Aspergillus niger [9] = test: Ratio of bifonazole to compound for Aspergillus niger ATCC 6275; format: functional
Pseudomonas aeruginosa [10] = test: Antibacterial activity against Pseudomonas aeruginosa ATCC 27853 after 24 hrs by microdilution method; format: functional; conditions: ATCC 27853, 24 h; procedure, shortened: as §1
Aspergillus ochraceus [11] = test: Antifungal activity against Aspergillus ochraceus ATCC 12066 incubated for 72 hrs followed by serial sub-cultivation for 72 hrs by serial dilution technique; format: functional; conditions: ATCC 12066, 72 h; procedure, shortened: as §3
Staphylococcus aureus [12] = test: Antibacterial activity against Staphylococcus aureus ATCC 6538 incubated for 24 hrs followed by serial sub-cultivation for 24 hrs by microdilution method; format: functional; conditions: ATCC 6538, 24 h; procedure, shortened: as §2
Staphylococcus aureus [13] = test: Antibacterial activity against Staphylococcus aureus ATCC 6538 after 24 hrs by microdilution method; format: functional; conditions: ATCC 6538, 24 h; procedure, shortened: as §1
Bacillus cereus [14] = test: Antibacterial activity against clinical isolate of Bacillus cereus after 24 hrs by microdilution method; format: functional; procedure, shortened: as §1
Penicillium ochrochloron [15] = test: Ratio of ketoconazole to compound for Penicillium ochrochloron ATCC 9112; format: functional
Aspergillus ochraceus [16] = test: Antifungal activity against Aspergillus ochraceus ATCC 12066 after 72 hrs by serial dilution technique; format: functional; conditions: ATCC 12066, 72 h; procedure, shortened: as §4
Listeria monocytogenes [17] = test: Antibacterial activity against Listeria monocytogenes NCTC 7973 after 24 hrs by microdilution method; format: functional; conditions: NCTC 7973, 24 h; procedure, shortened: as §1
Candida albicans [18] = test: Ratio of ketoconazole to compound for Candida albicans isolated from human; format: functional
Candida albicans [19] = test: Ratio of bifonazole to compound for Candida albicans isolated from human; format: functional
Penicillium ochrochloron [20] = test: Antifungal activity against Penicillium ochrochloron ATCC 9112 incubated for 72 hrs followed by serial sub-cultivation for 72 hrs by serial dilution technique; format: functional; conditions: ATCC 9112, 72 h; procedure, shortened: as §3
Enterococcus faecalis [21] = test: Antibacterial activity against Enterococcus faecalis isolated from human incubated for 24 hrs followed by serial sub-cultivation for 24 hrs by microdilution; format: functional; procedure, shortened: as §2
Aspergillus ochraceus [22] = test: Antifungal activity against Aspergillus ochraceus after 72 hrs by serial dilution technique
Aspergillus flavus [23] = test: Antifungal activity against Aspergillus flavus ATCC 9643 incubated for 72 hrs followed by serial sub-cultivation for 72 hrs by serial dilution technique; format: functional; conditions: ATCC 9643, 72 h; procedure, shortened: as §3
Aspergillus ochraceus [24] = test: Ratio of ketoconazole to compound for Aspergillus ochraceus ATCC 12066; format: functional
Talaromyces funiculosus [25] = test: Antifungal activity against Penicillium funiculosum ATCC 36839 after 72 hrs by serial dilution technique; format: functional; conditions: ATCC 36839, 72 h; procedure, shortened: as §4
Trichoderma viride [26] = test: Antifungal activity against Trichoderma viride IAM 5061 incubated for 72 hrs followed by serial sub-cultivation for 72 hrs by serial dilution technique; format: functional; conditions: IAM 5061, 72 h; procedure, shortened: as §3
Bacillus cereus [27] = test: Antibacterial activity against clinical isolate of Bacillus cereus incubated for 24 hrs followed by serial sub-cultivation for 24 hrs by microdilution; format: functional; procedure, shortened: as §2
Candida albicans [28] = test: Antifungal activity against Candida albicans isolated from human after 72 hrs by serial dilution technique; format: functional; procedure, shortened: as §4
Micrococcus flavus [29] = test: Antibacterial activity against Micrococcus flavus ATCC 10240 after 24 hrs by microdilution method; format: functional; conditions: ATCC 10240, 24 h; procedure, shortened: as §1
Aspergillus niger [30] = test: Antifungal activity against Aspergillus niger ATCC 6275 incubated for 72 hrs followed by serial sub-cultivation for 72 hrs by serial dilution technique; format: functional; conditions: ATCC 6275, 72 h; procedure, shortened: as §3
Listeria monocytogenes [31] = test: Antibacterial activity against Listeria monocytogenes NCTC 7973 incubated for 24 hrs followed by serial sub-cultivation for 24 hrs by microdilution; format: functional; conditions: NCTC 7973, 24 h; procedure, shortened: as §2
Enterococcus faecalis [32] = test: Antibacterial activity against Enterococcus faecalis isolated from human after 24 hrs by microdilution method; format: functional; procedure, shortened: as §1
Escherichia coli [33] = test: Antibacterial activity against Escherichia coli ATCC 35210 after 24 hrs by microdilution method; format: functional; conditions: ATCC 35210, 24 h; procedure, shortened: as §1
Aspergillus flavus [34] = test: Antifungal activity against Aspergillus flavus ATCC 9643 after 72 hrs by serial dilution technique; format: functional; conditions: ATCC 9643, 72 h; procedure, shortened: as §4
Aspergillus niger [35] = test: Antifungal activity against Aspergillus niger ATCC 6275 after 72 hrs by serial dilution technique; format: functional; conditions: ATCC 6275, 72 h; procedure, shortened: as §4
Pseudomonas aeruginosa [36] = test: Ratio of ampicillin MIC to compound MIC for Pseudomonas aeruginosa ATCC 27853; format: functional
Talaromyces funiculosus [37] = test: Ratio of bifonazole to compound for Penicillium funiculosum ATCC 36839; format: functional
Penicillium ochrochloron [38] = test: Ratio of bifonazole to compound for Penicillium ochrochloron ATCC 9112; format: functional
Aspergillus fumigatus [39] = test: Ratio of ketoconazole to compound for Aspergillus fumigatus isolated from human; format: functional
Escherichia coli [40] = test: Antibacterial activity against Escherichia coli ATCC 35210 incubated for 24 hrs followed by serial sub-cultivation for 24 hrs by microdilution; format: functional; conditions: ATCC 35210, 24 h; procedure, shortened: as §2
Aspergillus fumigatus [41] = test: Antifungal activity against Aspergillus fumigatus isolated from human incubated for 72 hrs followed by serial sub-cultivation for 72 hrs by serial dilution technique; format: functional; procedure, shortened: as §3
Talaromyces funiculosus [42] = test: Antifungal activity against Penicillium funiculosum ATCC 36839 incubated for 72 hrs followed by serial sub-cultivation for 72 hrs by serial dilution technique; format: functional; conditions: ATCC 36839, 72 h; procedure, shortened: as §3
Trichoderma viride [43] = test: Ratio of bifonazole to compound for Trichoderma viride IAM 5061; format: functional

MIC (Salmonella typhimurium [1]): 70 µM (≈ 20 µg/mL) | MIC (Trichoderma viride [6]): 26.2 µM (≈ 7.5 µg/mL) | MIC (Penicillium ochrochloron [8]): 35 µM (≈ 10 µg/mL) | MIC (Pseudomonas aeruginosa [10]): 70 µM (≈ 20 µg/mL) | MIC (Staphylococcus aureus [13]): 90 µM (≈ 25.8 µg/mL) | MIC (Bacillus cereus [14]): 35 µM (≈ 10 µg/mL) | MIC (Aspergillus ochraceus [16]): 35 µM (≈ 10 µg/mL) | MIC (Listeria monocytogenes [17]): 90 µM (≈ 25.8 µg/mL) | MIC (Aspergillus ochraceus [22]): 52.4 µM (≈ 15 µg/mL) | MIC (Talaromyces funiculosus [25]): 52.4 µM (≈ 15 µg/mL) | MIC (Candida albicans [28]): 35 µM (≈ 10 µg/mL) | MIC (Micrococcus flavus [29]): 70 µM (≈ 20 µg/mL) | MIC (Enterococcus faecalis [32]): 90 µM (≈ 25.8 µg/mL) | MIC (Escherichia coli [33]): 70 µM (≈ 20 µg/mL) | MIC (Aspergillus flavus [34]): 52.4 µM (≈ 15 µg/mL) | MIC (Aspergillus niger [35]): 52.4 µM (≈ 15 µg/mL)
SMILES: CCCNc1nc(C)c(C(=O)/C=C/c2ccccc2)s1
MBC (Micrococcus flavus [2]): 105 µM (≈ 30.1 µg/mL) | Ratio (Aspergillus ochraceus [3]): 10 | MBC (Salmonella typhimurium [4]): 90 µM (≈ 25.8 µg/mL) | MFC (Candida albicans [5]): 70 µM (≈ 20 µg/mL) | MBC (Pseudomonas aeruginosa [7]): 90 µM (≈ 25.8 µg/mL) | Ratio (Aspergillus niger [9]): 10 | MFC (Aspergillus ochraceus [11]): 52.4 µM (≈ 15 µg/mL) | MBC (Staphylococcus aureus [12]): 105 µM (≈ 30.1 µg/mL) | Ratio (Penicillium ochrochloron [15]): 10 | Ratio (Candida albicans [18]): 10 | Ratio (Candida albicans [19]): 10 | MFC (Penicillium ochrochloron [20]): 70 µM (≈ 20 µg/mL) | MBC (Enterococcus faecalis [21]): 90 µM (≈ 25.8 µg/mL) | MFC (Aspergillus flavus [23]): 70 µM (≈ 20 µg/mL) | Ratio (Aspergillus ochraceus [24]): 10 | MFC (Trichoderma viride [26]): 35 µM (≈ 10 µg/mL) | MBC (Bacillus cereus [27]): 70 µM (≈ 20 µg/mL) | MFC (Aspergillus niger [30]): 70 µM (≈ 20 µg/mL) | MBC (Listeria monocytogenes [31]): 105 µM (≈ 30.1 µg/mL) | Ratio (Pseudomonas aeruginosa [36]): 10 | Ratio (Talaromyces funiculosus [37]): 10 | Ratio (Penicillium ochrochloron [38]): 10 | Ratio (Aspergillus fumigatus [39]): 10 | MBC (Escherichia coli [40]): 88 µM (≈ 25.2 µg/mL) | MFC (Aspergillus fumigatus [41]): 70 µM (≈ 20 µg/mL) | MFC (Talaromyces funiculosus [42]): 70 µM (≈ 20 µg/mL) | Ratio (Trichoderma viride [43]): 10
